From ChEMBL document CHEMBL3085692, “Violapyrones A-G, α-pyrone derivatives from Streptomyces violascens isolated from Hylobates hoolock feces” (J Nat Prod, 2013) come the findings set out here.

One test deals with Aspergillus niger. As to the kind of experiment: Antimicrobial activity against Aspergillus niger ATCC 1015 by micro broth dilution method. It counts as functional. A digest of the protocol:
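Antifungal MIC against A. niger, reported as the mean of three independent experiments. Amphotericin B served as the reference antifungal.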

The subject of the next test is Candida albicans. As to the kind of experiment: Antimicrobial activity against Candida albicans ATCC 10231 by micro broth dilution method. It counts as functional. A digest of the protocol: (§1)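 Endpoint is the minimal inhibitory concentration (MIC), reported as the mean of three independent experiments. Reference drugs were ciprofloxacin for the bacteria and amphotericin B for the fungi. E. coli ATCC 25922 and P. aeruginosa ATCC 27853 were tested in a panel with B. subtilis ATCC 6633 and S. aureus ATCC 25923.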

The next test deals with Pseudomonas aeruginosa. The test is described as follows: Antimicrobial activity against Pseudomonas aeruginosa ATCC 27853 by micro broth dilution method. It counts as functional, organism-based. An outline of the steps: as §1
On the technique in general: In broth dilution the organism is exposed to a series of concentrations in liquid medium.

The next test has as its system Escherichia coli. The test is described as follows: Antimicrobial activity against Escherichia coli ATCC 25922 by micro broth dilution method. It counts as functional, organism-based. A digest of the protocol: as §1
For the next test, the system named is Staphylococcus aureus. The test is described as follows: Antimicrobial activity against Staphylococcus aureus ATCC 25923 by micro broth dilution method. It counts as functional. An outline of the steps:
(§2)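 Bacterial panel run against B. subtilis ATCC 6633 and S. aureus ATCC 25923. Read-out is minimal inhibitory concentration (MIC), reported as the mean of three independent experiments. Ciprofloxacin served as the reference antibacterial.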

For the next test, the system named is Bacillus subtilis. As to the kind of experiment: Antimicrobial activity against Bacillus subtilis ATCC 6633 by micro broth dilution method. The test is classed as functional. A digest of the protocol: as §2
In a further test the test system is HCT-116. As to the kind of experiment: Cytotoxicity against human HCT116 cells by MTT assay. It counts as functional, cell-based. A digest of the protocol: (§3)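 MTT read-out measured on a microplate reader, with IC50 derived for each of the five lines (BGC-823, HepG2, H460, HeLa, HCT-116). Adriamycin was the positive control.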
Background: Tetrazolium assays rely on reduction of a dye to a coloured formazan, in cell work by metabolically active cells.

The subject of another test is HeLa. The test is described as follows: Cytotoxicity against human HeLa cells by MTT assay. The test is classed as functional, cell-based. A digest of the protocol: as §3
The subject of a further test is HepG2. As to the kind of experiment: Cytotoxicity against human HepG2 cells by MTT assay. The test is classed as functional, cell-based.
Test [1] can be described thus: Cytotoxicity against human H460 cells by MTT assay. The note with it: NCI-H460. It counts as functional, cell-based. An outline of the steps:
as §3

Test [2] in a line: Cytotoxicity against human BGC823 cells by MTT assay. The note with it: BGC-823. The test is classed as functional, cell-based. An outline of the steps:
as §3

Values after ≈ are worked out from the molar mass of the structure shown. Active and inactive are the calls of the source. The calls are words filed in the database; no cut-off is given here.

What is called MIC is the least concentration at which growth counts as inhibited. A low value points to greater potency. As a reminder, the IC50 is the point on the concentration scale where inhibition reaches its midpoint. Higher therefore signals a need for much substance. Take `Cc1c(O)cc(CCCCC(C)C)oc1=O`: the outcome in the test with Aspergillus niger, in the test on Candida albicans, in the test on Pseudomonas aeruginosa and in the test with Escherichia coli was inactive. Also, the MIC in the test with Staphylococcus aureus and with Bacillus subtilis was 4 µg/mL (≈ 17.8 µM) in each case. For the same compound, the concentration for half-maximal inhibition (IC50) (in the test on HCT-116; in the test with HeLa; with HepG2; in test [1]; in test [2]) was greater than 200 µM in each case.

Take `Cc1c(O)cc(CCCCC(C)[C@H](C)O)oc1=O` (some centres undefined): the result with Aspergillus niger, with Candida albicans, in the test with Pseudomonas aeruginosa and in the test on Escherichia coli was inactive. Further, the MIC with Staphylococcus aureus and in the test with Bacillus subtilis was 128 µg/mL (≈ 503 µM) each time. The IC50 (with HCT-116; in the test with HeLa; with HepG2; in [1]; in test [2]) was greater than 200 µM each time.

Take `C[C@@H]1[C@H](O)[C@@H](C)/C=C/C=C/C=C/C=C/C=C/C=C/C=C/[C@H](O[C@@H]2O[C@H](C)[C@@H](O)[C@H](N)[C@@H]2O)C[C@@H]2O[C@](O)(C[C@@H](O)C[C@@H](O)[C@H](O)CC[C@@H](O)C[C@@H](O)CC(=O)O[C@H]1C)C[C@H](O)[C@H]2C(=O)O` [AMPHOTERICIN B]: in the test on Aspergillus niger, the MIC is 1 µg/mL (≈ 1.08 µM).

In the case of `COc1cc(CCCCC(C)(C)O)oc(=O)c1C`, the result in the test with Aspergillus niger, with Candida albicans, with Pseudomonas aeruginosa, in the test on Escherichia coli and in the test on Bacillus subtilis was inactive. Further, in the test with Staphylococcus aureus, it took 128 µg/mL (≈ 503 µM) to inhibit growth (MIC). For the same compound, the IC50 (in the test with HCT-116; with HeLa; with HepG2; in test [1]; in test [2]) was greater than 200 µM in each case.

As to `O=C(O)c1cn(C2CC2)c2cc(N3CCNCC3)c(F)cc2c1=O` [CIPROFLOXACIN], the MIC against Staphylococcus aureus is 0.5 µg/mL (≈ 1.51 µM); against Bacillus subtilis, 0.12 µg/mL (≈ 0.362 µM).

On to `CCC(C)CCCCc1cc(O)c(C)c(=O)o1` (centres undefined), for which the outcome with Aspergillus niger, in the test on Candida albicans, in the test on Pseudomonas aeruginosa and with Escherichia coli was inactive. Further, the MIC with Staphylococcus aureus and against Bacillus subtilis was 16 µg/mL (≈ 67.1 µM) throughout. In addition, the IC50 (in the test with HCT-116; in the test on HeLa; with HepG2; in [1]; in test [2]) was greater than 200 µM throughout.

As for `CC(=O)C(C)CCCCc1cc(O)c(C)c(=O)o1` (centres undefined), the result with Aspergillus niger, with Candida albicans, in the test on Pseudomonas aeruginosa, in the test with Escherichia coli and with Bacillus subtilis was inactive. The compound further gave an MIC with Staphylococcus aureus of 128 µg/mL (≈ 507 µM). Moreover, the IC50 (in the test with HCT-116; in the test with HeLa; in the test with HepG2; in test [1]; in test [2]) was greater than 200 µM throughout.

For `COc1cccc2c1C(=O)c1c(O)c3c(c(O)c1C2=O)C[C@@](O)(C(=O)CO)C[C@@H]3O[C@H]1C[C@H](N)[C@H](O)[C@H](C)O1` [DOXORUBICIN], the IC50 came to 1.38 µM in the test on HCT-116, 0.97 µM in the test on HeLa, 0.98 µM in [1] and 1.48 µM in test [2].

Regarding `Cc1c(O)cc(CCCC(C)C)oc1=O`, the outcome in the test on Aspergillus niger, in the test on Candida albicans, in the test on Pseudomonas aeruginosa and with Escherichia coli was inactive. Moreover, the MIC against Staphylococcus aureus amounted to 8 µg/mL (≈ 38 µM); with Bacillus subtilis, 32 µg/mL (≈ 152 µM). The IC50 (with HCT-116; with HeLa; in the test with HepG2; in test [1]; in [2]) was greater than 200 µM throughout.

Take `Cc1c(O)cc(CCCCC(C)(C)O)oc1=O`: the outcome in the test on Aspergillus niger, with Candida albicans, in the test with Pseudomonas aeruginosa, in the test with Escherichia coli, with Staphylococcus aureus and in the test on Bacillus subtilis was inactive. Besides, the IC50 (in the test on HCT-116; in the test with HeLa; in the test with HepG2; in test [1]; in [2]) was greater than 200 µM in each case.
